This note sets out measurements from ChEMBL document CHEMBL5154634, “A Modular Synthetic Route Involving N-Aryl-2-nitrosoaniline Intermediates Leads to a New Series of 3-Substituted Halogenated Phenazine Antibacterial Agents” (J Med Chem, 2021).

Data set [1] in a line: Binding affinity to Fe2+ assessed as compound-Fe2+ complex formation by UV-vis spectroscopy.
The test system of the next data set is J774. Put plainly: Cytotoxicity against mouse J774 cells assessed as reduction in cell viability […] by Alamar blue assay. Type of data set: toxicity, cell-based.
A further data set relates to Erythrocyte. Briefly: Hemolytic activity against human RBC at 200 uM measured after 1 hr. Format: toxicity, cell-based. Put shortly: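 2% hRBCs exposed to compound at 200 μM final, added from DMSO stock, for 1 h at 37 °C. Supernatant OD read at 405 nm. Hemolysis normalized between DMSO (0%) and Triton X (100%); three independent experiments.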
For data set [2], the system named is Staphylococcus epidermidis. Briefly: Antibiofilm activity against methicillin-resistant Staphylococcus epidermidis ATCC 35984 biofilms assessed as reduction of viable biofilm cells at 3.13 uM measured by CBD assay. Format: functional.
The test system of a further data set is Streptococcus pneumoniae. Briefly: Antibacterial activity against Streptococcus pneumoniae ATCC 6303 assessed as bacterial growth inhibition incubated for 16 to 20 hrs by turbidity based analysis. Format: functional. As to conditions: time 16-20 hrs.
The next data set concerns HEK293. Put plainly: Cytotoxicity against human HEK293 cells assessed as reduction in cell viability incubated for 72 hrs by MTT assay. Type of data set: toxicity, cell-based. The method, boiled down: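 HEK-293 cells in DMEM with 10% FBS, 10⁴ cells/well, seeded overnight. Exposed to 0–200 μM (twofold steps, n = 6) for 72 h at 37 °C. MTT 5 mg/mL added for 4 h, formazan dissolved in DMSO, OD read at 570 nm. Inhibition % = (1 − test/untreated OD) × 100.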

Data set [3] deals with Staphylococcus aureus. Put plainly: Antibacterial activity against methicillin-resistant Staphylococcus aureus 138 assessed as bacterial growth inhibition. Type of data set: functional.
Data set [4] concerns Staphylococcus aureus. Briefly: Induction of iron starvation in methicillin-resistant Staphylococcus aureus BAA-1707 biofilms assessed as upregulation of isdB gene expression at 1 uM incubated for 4 hrs by RT-qPCR analysis. Format: functional. The method, boiled down:
(§1)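 MRSA BAA-1707 grown in TSB with 0.5% glucose to OD600 ~0.8–1.0, then biofilms formed 20 h at 37 °C statically in gelatin-coated 24-well plates. Biofilms treated 4 h at 37 °C with compound (1 μM or 1/10 MBEC) or DMSO vehicle. RNA extracted; only RIN ≥7 samples used. One-step SYBR RT-qPCR; ΔCT normalised to ptaA. Three independent experiments.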

Data set [5] deals with Staphylococcus aureus. Briefly: Induction of iron starvation in methicillin-resistant Staphylococcus aureus BAA-1707 biofilms assessed as upregulation of sbnC gene expression at 1 uM incubated for 4 hrs by RT-qPCR analysis. Format: functional. Put shortly: as §1
The test system of a further data set is Enterococcus faecium. Briefly: Antibacterial activity against vancomycin-resistant Enterococcus faecium ATCC 700221 assessed as bacterial growth inhibition incubated for 16 hrs by broth microdilution susceptibility test. Format: functional. Put shortly: (§2)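 CLSI broth microdilution with 11 twofold dilutions (0.05–50 μM). Medium was LB for the staphylococci and BHI for VRE 700221. About 10^5 cells per well from a log-phase culture. […] DMSO vehicle up to 0.5% v/v. At least three independent experiments.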

A further data set concerns HepG2. Briefly: Cytotoxicity against human HepG2 cells assessed as reduction in cell viability […] by Alamar blue assay. Type of data set: toxicity, cell-based.
The subject of data set [6] is Staphylococcus epidermidis. Put plainly: Antibiofilm activity against methicillin-resistant Staphylococcus epidermidis ATCC 35984 biofilms assessed as reduction of viable biofilm cells at MBEC measured by CBD assay. Type of data set: functional. The method, boiled down:
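After the Calgary biofilm device assay, treated and untreated pegs were removed, sonicated 30 min in PBS and plated for CFU per peg. Log10 reduction of viable biofilm cells at the MBEC determined by comparison with untreated pegs. At least three independent experiments.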

Data set [7] has as its system Staphylococcus aureus. Put plainly: Antibacterial activity against methicillin-resistant Staphylococcus aureus BAA-44 assessed as bacterial growth inhibition incubated for 16 hrs by broth microdilution susceptibility test. Type of data set: functional. Put shortly:
as §2

In data set [8] the test system is Staphylococcus epidermidis. Put plainly: Bactericidal activity against methicillin-resistant Staphylococcus epidermidis ATCC 35984 planktonic cells assessed as planktonic eradication incubated for 24 hrs followed by incubation for overnight in fresh medium by Calgary biofilm device assay. Format: functional. The method, boiled down:
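Calgary biofilm device. Biofilms grown 24 h at 37 °C in TSB with 0.5% glucose, then challenged 24 h with twofold compound dilutions. 20 μL of challenge medium transferred into fresh TSB with 0.5% glucose and incubated overnight at 37 °C. MBC is the concentration with no visible turbidity. At least three independent experiments.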

The test system of data set [9] is Staphylococcus aureus. Put plainly: Antibacterial activity against methicillin-resistant Staphylococcus aureus 156 assessed as bacterial growth inhibition. Format: functional.
Data set [10] concerns Staphylococcus aureus. Put plainly: Induction of iron starvation in methicillin-resistant Staphylococcus aureus BAA-1707 biofilms assessed as upregulation of isdB gene expression at 1/10XMBEC incubated for 4 hrs by RT-qPCR analysis. Type of data set: functional. The method, boiled down:
as §1

Data set [11] relates to Staphylococcus aureus. Briefly: Induction of iron starvation in methicillin-resistant Staphylococcus aureus BAA-1707 biofilms assessed as upregulation of MW0695 gene expression at 1 uM incubated for 4 hrs by RT-qPCR analysis. Type of data set: functional. The method, boiled down:
as §1

The subject of data set [12] is Enterococcus faecalis. Briefly: Antibacterial activity against Enterococcus faecalis OG1RF ATCC 47077 assessed as bacterial growth inhibition incubated for 16 hrs by broth microdilution susceptibility test. Type of data set: functional.
The test system of data set [13] is Staphylococcus epidermidis. Briefly: Antibiofilm activity against methicillin-resistant Staphylococcus epidermidis ATCC 35984 biofilms assessed as biofilm killing at 3.13 uM measured by CBD assay. Type of data set: functional.
For the next data set, the system named is HeLa. Put plainly: Cytotoxicity against human HeLa cells assessed as reduction in cell viability incubated for 24 hrs by LDH release assay. Type of data set: toxicity, cell-based. The method, boiled down:
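HeLa cells in DMEM with 10% FBS, treated at 70–80% confluence with 25, 50 and 100 μM for 24 h. LDH in supernatant measured by 30 min reaction at room temperature, then stop solution and absorbance at 490 nm. Controls: 2% Triton X-100 (maximum), medium only, DMSO vehicle. Three independent experiments.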

Data set [14] deals with Enterococcus faecalis. Briefly: Antibacterial activity against Enterococcus faecalis OG1RF ATCC 47077 infected in C57BL/6J mouse dorsal wound infection model assessed as reduction in bacterial load in wound administered topically once a day for 3 days. Format: functional. As to conditions: time 3 day. Put shortly:
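Female C57BL/6J mice, 7 weeks old. 3 mm dorsal punch wound infected with 20 μL of 6×10¹⁰ CFU/mL and covered with Tegaderm. From 24 h post-infection, PEG 400/PEG 3350 ointment or PEG vehicle applied topically once daily. Day 3 wounds excised, homogenized in PBS and plated on TSA with rifampicin and fusidic acid for CFU.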

The subject of data set [15] is Staphylococcus aureus. Put plainly: Induction of iron starvation in methicillin-resistant Staphylococcus aureus BAA-1707 biofilms assessed as upregulation of MW0695 gene expression at 1/10XMBEC incubated for 4 hrs by RT-qPCR analysis. Type of data set: functional. Put shortly:
as §1

The subject of data set [16] is Mycobacterium tuberculosis. Put plainly: Antibacterial activity against Mycobacterium tuberculosis CDC1551 assessed as bacterial growth inhibition incubated for 5 days by luminescence based analysis. Format: functional. As to conditions: CDC1551, 120 h, time 5 day. Put shortly:
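Bioluminescent Mtb-lux CDC1551 reporter grown in Middlebrook 7H9 with 0.05% Tween 80, 10% OADC and kanamycin to OD600 0.4–0.8, then diluted to OD600 0.02. Added to twofold drug dilutions (0.003–200 μM). Incubated 5 days at 37 °C, 5% CO2. Luminescence read against 1% DMSO and 10 μM rifampicin controls to give % growth inhibition. MIC taken from a modified Gompertz fit.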

Values after ≈ are worked out from the molar mass of the structure shown. Active and inactive are the calls of the source. The calls are words filed in the database; no cut-off is given here.

Regarding `Cc1cccc2nc3c(O)c(Br)c(Cl)c(Br)c3nc12`, the result (in [1]; with Staphylococcus aureus [4]; in the data set with Staphylococcus aureus [5]; in the data set on Staphylococcus aureus [10]; in the data set on Staphylococcus aureus [11]; with Staphylococcus aureus [15]) was Active. Also, the IC50 is more than 200 µM with J774, 18.3 µM with HEK293, more than 200 µM in the data set with HepG2 and more than 100 µM in the data set with HeLa. Besides, the Activity result with Erythrocyte is “<= 1%”; in data set [2], 5 log10CFU; in data set [6], 3.65 log10CFU; in data set [13], 99.999%; in the data set on Enterococcus faecalis [14], 1.73 log10CFU. For the same compound, the MIC in the data set on Streptococcus pneumoniae amounted to 0.5 µM (≈ 0.201 µg/mL); with Staphylococcus aureus [3], 0.06 µM (≈ 0.0241 µg/mL); in the data set with Enterococcus faecium it was 0.1 µM (≈ 0.0402 µg/mL); in the data set with Staphylococcus aureus [7], 0.08 µM (≈ 0.0322 µg/mL); with Staphylococcus aureus [9], 0.06 µM (≈ 0.0241 µg/mL); in the data set on Enterococcus faecalis [12] it was 0.2 µM (≈ 0.0805 µg/mL). The MIC in data set [16] was found to be 1.59 µM (≈ 0.64 µg/mL). For the same compound, in [8], the MBC was 0.78 µM (≈ 0.314 µg/mL).
